# Reference: ChEMBL document CHEMBL1129282, “High-affinity partial agonist imidazo[1,5-a]quinoxaline amides, carbamates, and ureas at the gamma-aminobutyric acid A/benzodiazepine receptor complex” (J Med Chem, 1996)
# Active and inactive are the calls of the source.
# Columns and labels:
# [1] = molecular target: GABA-A receptor; anion channel (Rattus norvegicus) (UniProt O09028+P15431+P18506+P18508+P19969+P20236+P23574+P23576+P28471+P28473+P30191+P62813+P63079+P63138+Q91ZM7+Q9ES14); conditions: Brain, Brain membranes
# Rattus norvegicus [2] = experiment: Antagonistic activity against metrazole-induced clonic convulsions in rat after ip injection; format: functional
# Rattus norvegicus [3] = species on record: Rattus norvegicus; experiment: In vitro [36Cl]-uptake in rat cerebrocortical synaptoneurosomes; format: functional; design: unit not given here
# Outline: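 Rat cerebrocortical synaptoneurosomes (1 mg protein) preincubated 5 min at 30 °C, then mixed with medium containing 0.2 µCi Na36Cl/mL, 118 mM NaCl, 5 mM KCl, 1.8 mM MgSO4, 20 mM Hepes/Tris pH 7.0, ± drug (methanol ≤0.4%). Uptake stopped after 5 s with ice-cold buffer, rapid filtration, four washes, radioactivity counted.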
# [4] = molecular target: GABA-A receptor; anion channel; experiment: Inhibition of [3H]flunitrazepam binding to GABA-A receptor of rat cortical membranes; format: cell membranes, Membrane
# Mus musculus [5] = experiment: Ethanol potentiation activity was measured as loss of righting reflex in male CF-1 mice after oral administration; format: functional
# Mus musculus [6] = experiment: Ethanol potentiation activity was measured as loss of traction response in male CF-1 mice after oral administration; format: functional
# Mus musculus [7] = experiment: In vivo antagonistic activity against benzodiazepine in mice after ip administration; format: functional
# Outline: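 Male CF-1 mice injected ip simultaneously with triazolam 1 mg/kg and test compound starting at […], in 0.25% aqueous methyl cellulose. Loss of traction scored 15 min later. Absence of triazolam effect indicated antagonism; lower doses at 0.5 log intervals then tested to establish ED50.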
# Mus musculus [8] = species on record: Mus musculus; experiment: Acute electroshock physical dependence activity was evaluated; A=Active; format: functional, organism-based
# Outline: (§1)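 Male CF-1 mice, 10/group, dosed sc twice daily (0800, and 1600 at twice the 0800 dose) for 3 days. 24 h after last dose, iv flumazenil 2.5 mg/kg in 5% aqueous N,N-dimethylacetamide. Electroshock seizure threshold (MA50) measured 5 min later versus saline-treated, flumazenil-injected controls. Compound scored active if threshold lowered beyond control interval.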
# Mus musculus [9] = species on record: Mus musculus; experiment: Acute electroshock physical dependence activity was evaluated; IA=Inactive; format: functional, organism-based
# Outline: as §1
[35S] TBPS shift [1],Ki [4],SMILES,ED50 (Rattus norvegicus [2]),36Cl- uptake (Rattus norvegicus [3]),ED50 (Mus musculus [5]),ED50 (Mus musculus [6]),ED50 (Mus musculus [7]),Activity (Mus musculus [8]),Activity (Mus musculus [9])
0.41,0.45 nM,O=C(N1CCCC1)N1Cc2c(-c3noc(C4CC4)n3)ncn2-c2ccccc21,0.24 mg/kg,0.5,–,–,–,–,–
0.84,2.9 nM,CC1(C)c2c(-c3noc(C4CC4)n3)ncn2-c2ccccc2N1C(=O)N1CCCC1,> 50 mg/kg,0.5,–,–,–,–,–
1.25,0.56 nM,O=C(N1CCCC1)N1Cc2c(-c3noc(C4CC4)n3)ncn2-c2ccc(F)cc21,> 50 mg/kg,0.69,–,–,–,–,–
0.6,–,O=C(N1CCCC1)N1Cc2c(-c3noc(C4CC4)n3)ncn2-c2cccc(Cl)c21,> 50 mg/kg,0.56,–,–,–,–,–
0.39,0.65 nM,CCc1nc(-c2ncn3c2CN(C(=O)N2CCCC2)c2ccccc2-3)no1,> 50 mg/kg,0.25,–,–,–,–,–
0.61,7.2 nM,NC(=O)N1Cc2c(-c3noc(C4CC4)n3)ncn2-c2ccccc21,13 mg/kg,0.75,–,–,–,–,–
1,0.64 nM,O=C(N1CCCC1)N1Cc2c(-c3noc(C4CC4)n3)ncn2-c2cccc(F)c21,> 50 mg/kg,0.59,–,–,–,–,–
0.93,1.1 nM,O=C(N1CCCC1)N1Cc2c(-c3noc(C4CC4)n3)ncn2-c2ccc(Cl)cc21,0.6 mg/kg,–,> 30 mg/kg,0.4 mg/kg,> 30 mg/kg,–,inactive
1.1,2.1 nM,CCSC(=O)N1Cc2c(-c3noc(C4CC4)n3)ncn2-c2ccccc21,1.3 mg/kg,1.1,–,–,–,–,–
0.84,0.81 nM,O=C(N1CCOCC1)N1Cc2c(-c3noc(C4CC4)n3)ncn2-c2ccccc21,0.84 mg/kg,0.15,–,–,–,–,–
0.69,1.1 nM,CC(C)c1nc(-c2ncn3c2CN(C(=O)N2CCCC2)c2ccccc2-3)no1,11 mg/kg,0.4,> 30 mg/kg,17 mg/kg,> 30 mg/kg,–,inactive
0.76,14.7 nM,CC(C)(C)c1nc(-c2ncn3c2CN(C(=O)N2CCCC2)c2ccccc2-3)no1,18 mg/kg,1.2,–,–,–,–,–

# Continued, molecule first:
SMILES,[35S] TBPS shift [1],Ki [4],ED50 (Rattus norvegicus [2]),36Cl- uptake (Rattus norvegicus [3]),ED50 (Mus musculus [5]),ED50 (Mus musculus [6]),ED50 (Mus musculus [7]),Activity (Mus musculus [8]),Activity (Mus musculus [9])
COC(=O)N1c2ccccc2-n2cnc(-c3noc(C4CC4)n3)c2C1(C)C,0.8,–,> 50 mg/kg,0.4,–,–,–,–,–
O=C(Sc1ccccc1)N1Cc2c(-c3noc(C4CC4)n3)ncn2-c2ccccc21,1.1,11 nM,> 50 mg/kg,0.5,–,–,–,–,–
CNC(=O)N1Cc2c(-c3noc(C4CC4)n3)ncn2-c2ccccc21,0.95,2.8 nM,11 mg/kg,0.53,11 mg/kg,2.7 mg/kg,22 mg/kg,Active,–
CN(C)C(=O)N1Cc2c(-c3noc(C4CC4)n3)ncn2-c2ccc(Cl)cc21,0.88,3.7 nM,–,–,–,–,–,–,–
CC(C)OC(=O)N1Cc2c(-c3noc(C4CC4)n3)ncn2-c2ccccc21,1.1,1.8 nM,1.9 mg/kg,–,–,–,–,–,–
CC(=O)N1c2ccccc2-n2cnc(-c3noc(C4CC4)n3)c2C1(C)C,0.7,–,30 mg/kg,–,–,–,–,–,–
CSC(=O)N1Cc2c(-c3noc(C4CC4)n3)ncn2-c2ccccc21,0.92,1.3 nM,6.2 mg/kg,0.73,> 30 mg/kg,0.3 mg/kg,> 30 mg/kg,Active,–
CC1(C)c2c(-c3noc(C4CC4)n3)ncn2-c2ccc(Cl)cc2N1C(=O)N1CCCC1,0.67,3.3 nM,35 mg/kg,1.04,> 30 mg/kg,0.2 mg/kg,9 mg/kg,–,inactive
O=C(Nc1ccccc1)N1Cc2c(-c3noc(C4CC4)n3)ncn2-c2ccccc21,1.3,16 nM,> 50 mg/kg,0.29,–,–,–,–,–
CSC(=O)N1c2ccccc2-n2cnc(-c3noc(C4CC4)n3)c2C1(C)C,0.8,5.1 nM,> 50 mg/kg,1,–,–,–,–,–
CN(C)C(=O)N1Cc2c(-c3noc(C4CC4)n3)ncn2-c2cccc(Cl)c21,0.62,0.71 nM,> 50 mg/kg,0.83,–,–,–,–,–
CN(C)C(=O)N1c2ccccc2-n2cnc(-c3noc(C4CC4)n3)c2C1(C)C,0.97,3.1 nM,> 50 mg/kg,0.34,–,–,–,–,–
O=C(c1ccc[nH]1)N1Cc2c(-c3noc(C4CC4)n3)ncn2-c2ccccc21,0.92,1.1 nM,4.4 mg/kg,1.1,–,–,–,–,–
CN(C)C(=O)N1c2cc(Cl)ccc2-n2cnc(-c3noc(C4CC4)n3)c2C1(C)C,0.79,3.1 nM,7.4 mg/kg,1.33,17 mg/kg,3 mg/kg,–,Active,–
O=C(c1ccco1)N1Cc2c(-c3noc(C4CC4)n3)ncn2-c2ccccc21,0.98,0.43 nM,21 mg/kg,0.55,–,–,–,–,–
COC(=O)N1Cc2c(-c3noc(C4CC4)n3)ncn2-c2ccccc21,0.7,1.5 nM,4.4 mg/kg,–,–,–,–,–,–
CC(C)NC(=O)N1Cc2c(-c3noc(C4CC4)n3)ncn2-c2ccccc21,1.1,3.4 nM,11 mg/kg,–,–,–,–,–,–
O=C(N1Cc2c(-c3noc(C4CC4)n3)ncn2-c2ccccc21)C(F)(F)F,0.73,143 nM,35 mg/kg,–,–,–,–,–,–
CNC(=O)N1c2ccccc2-n2cnc(-c3noc(C4CC4)n3)c2C1(C)C,0.71,21 nM,> 50 mg/kg,0.67,–,–,–,–,–
CC1(C)c2c(-c3noc(C4CC4)n3)ncn2-c2ccccc2N1C(N)=O,0.6,86 nM,> 50 mg/kg,0.22,–,–,–,–,–
O=C(c1ccccn1)N1Cc2c(-c3noc(C4CC4)n3)ncn2-c2ccccc21,0.27,1.1 nM,> 50 mg/kg,–,–,–,–,–,–
CC(C)(C)OC(=O)N1Cc2c(-c3noc(C4CC4)n3)ncn2-c2ccccc21,2.9,–,0.06 mg/kg,–,–,–,–,–,–
CN(C)C(=O)N1Cc2c(-c3noc(C4CC4)n3)ncn2-c2ccc(F)cc21,0.99,0.61 nM,–,0.95,–,–,–,–,–
CN(C)C(=O)N1Cc2c(-c3noc(C4CC4)n3)ncn2-c2cccc(F)c21,0.84,0.89 nM,21 mg/kg,0.6,> 30 mg/kg,3 mg/kg,4 mg/kg,Active,–
CCN(CC)C(=O)N1Cc2c(-c3noc(C4CC4)n3)ncn2-c2ccccc21,0.82,0.85 nM,15 mg/kg,0.62,> 30 mg/kg,> 30 mg/kg,4 mg/kg,–,inactive
